# OX1R antag-1 – antagonists of human orexin 1 receptor (OX1R). O43613. OX1R-expressing cells, FRET antagonist read-out. inhibition, % at 6.6 µM. actives 1.8% (n = 330,000). AID 485270; in the data active = inhibition mostly above about 38%, no sharp cut-off; inactive = mostly below about 40%;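 note: 0% = agonist challenge alone and 100% = reference antagonist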
# Target sequence (O43613 whole entry, looked up): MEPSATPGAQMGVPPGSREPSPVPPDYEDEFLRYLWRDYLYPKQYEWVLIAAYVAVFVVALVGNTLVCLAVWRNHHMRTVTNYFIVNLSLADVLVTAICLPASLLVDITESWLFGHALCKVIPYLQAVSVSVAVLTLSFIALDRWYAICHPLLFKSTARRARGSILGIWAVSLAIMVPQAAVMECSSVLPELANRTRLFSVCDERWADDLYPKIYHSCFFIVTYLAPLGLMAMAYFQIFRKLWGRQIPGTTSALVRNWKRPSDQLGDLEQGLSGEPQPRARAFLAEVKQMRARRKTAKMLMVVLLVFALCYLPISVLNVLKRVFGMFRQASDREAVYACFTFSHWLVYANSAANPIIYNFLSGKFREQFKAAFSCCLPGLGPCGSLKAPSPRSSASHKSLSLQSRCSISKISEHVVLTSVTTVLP
# M1 ag parental – nonselective activator or artifact in parental CHO-K1 cells. actives 0.48% (n = 360,000). Fluo-8 calcium fluorescence; scaled to maximal ATP response, vehicle zero. activation, % at 3 µM. AID 602248; in the data active = activation above about 15%;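 note: untransfected CHO-K1 host cells lacking M1 receptor as counterscreen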
# CHO-K1 Ca antag – M1 antagonist counterscreen hit in parental CHO-K1 cells | ATP-induced calcium, Fluo-8 fluorescence | inhibition, % at 3 µM | actives 0.6% (n = 360,000);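 active = inhibition above a per-plate cutoff, the plate's mean sample inhibition plus 3 SD, cut at about 24% in these data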;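 note: 0% = DMSO plus EC80 ATP and 100% = DMSO alone without ATP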
# CHO parental Ca – counter-screen for OX1R antagonists: effect in parental CHO cells | inhibition, % at 5.6 µM | actives 0.63% (n = 330,000) | parental CHO-K1, ATP-induced calcium, Fluo-8 fluorescence | AID 463079;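 active = inhibition above that plate's mean sample inhibition plus 3 SD, cut at about 26% in these data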;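 note: 0% = ATP-challenged DMSO wells and 100% = DMSO wells without ATP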
#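 Assay system – parental CHO cells · Reagent – ATP stimulus · Detection – intracellular calcium via Fluo-8 no-wash fluorescent dye · Evaluation – percent inhibition of ATP-evoked calcium rise, normalized to controls · Controls – ATP wells versus no-ATP DMSO wells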
# CHO-K1 Ca PAM – counter-screen for M1 PAMs: effect in parental CHO-K1 cells; activation, % at 3 µM; ATP EC20, Fluo-8 calcium fluorescence; 0% at ATP EC20, 100% at ATP max; AID 602247; actives 0.02% (n = 360,000);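 active = activation above the run cutoff, the mean activation of all test compounds plus 3 SD, cut at about 40% in these data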;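 note: peak over basal fluorescence ratio in a 140 s read after ATP addition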
# OX1R antag-2 – antagonists of human orexin 1 receptor; O43613; CHO/OX1R cells, Fluo-8 calcium fluorescence, orexin A; inhibition, % at 5 µM; actives 0.43% (n = 330,000);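 active = inhibition above its plate's threshold, mean inhibition of all tested compounds on the plate plus 3 SD, cut at about 37% in these data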;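 note: 0% = orexin A challenge wells and 100% = SB-334867-A antagonist wells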
# OX1R Ca confirm – OX1R (human) antagonism, confirmed | shares compounds with OX1R antag-2 | CHO/OX1R cells, orexin A calcium Fluo-8 fluorescence | inhibition, % at 5 µM | actives 38% (n = 1,100); in the data active = inhibition above about 29%;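 note: 0% = agonist challenge alone and 100% = reference antagonist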
# CHO Ca counter – counter-screen for OX1R antagonists: effect in parental CHO cells | inhibition, % at 5.6 µM | AID 492965 | parental CHO-K1, ATP-induced calcium, Fluo-8 fluorescence | actives 9.3% (n = 1,100) | shares compounds with OX1R antag-2;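 active = inhibition above a per-plate limit, the mean inhibition of that plate's test compounds plus 3 SD, cut at about 25% in these data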;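 note: 0% = ATP challenge with DMSO and 100% = DMSO without ATP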
# OX1R HTRF conf – confirmation of human orexin 1 receptor antagonists, HTRF format; shares compounds with OX1R antag-1; OX1R-expressing cells, HTRF antagonist assay; actives 49% (n = 1,800); inhibition, % at 6.6 µM; AID 492964; in the data active = inhibition above about 55%;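 note: CHO cells expressing OX1R stimulated with orexin A at about EC80; 0% = agonist challenge alone and 100% = reference antagonist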
# CHO-K1 HTRF cnt – counter-screen for OX1R antagonists: effect in parental CHO-K1 cells; shares compounds with OX1R antag-1; HTRF counterscreen; inhibition, % at 6.6 µM; actives 48% (n = 1,800); AID 493232; in the data active = inhibition above about 17%;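 note: 0% = agonist challenge with vehicle and 100% = vehicle alone without agonist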
# The depositor's hits bear a star; . = no result given. This is a sample that favours compounds with a hit; in the whole collection about 2.9% have one here.
SMILES,OX1R antag-1,M1 ag parental,CHO-K1 Ca antag,CHO parental Ca,CHO-K1 Ca PAM,OX1R antag-2,OX1R Ca confirm,CHO Ca counter,OX1R HTRF conf,CHO-K1 HTRF cnt
N#CCC(=O)N/N=C/c1ccc(OCC(=O)Nc2ccc(F)cc2)cc1,9,0,-9,0,16,1,.,.,.,.
Cc1ccnc2ccc(-c3nc4ccccc4o3)cc12,92*,0,-7,-25,14,41*,48*,-18,94*,10
COc1ccc(CN2CC[C@H]3C=CC[C@@H](C(=O)Nc4ccc(Cl)c(C(F)(F)F)c4)[C@H]3C2=O)cc1OC,86*,0,-28,-26,18,63*,70*,-12,89*,3
COc1cccc(-c2nc(CS(=O)(=O)CC(=O)Nc3c(C)cccc3C)c(C)o2)c1,4,0,0,-24,-8,-10,.,.,.,.
COc1ccc(/C=N/NC(=O)c2ccc3ccccc3c2)cc1OS(=O)(=O)c1ccc(NC(C)=O)cc1,63*,2,0,18,-2,60*,41*,13,53,-1
O=c1c2ccccc2oc2c1ccc1ccccc12,90*,0,-14,-35,7,55*,23,-21,68*,-6
CCCCNC(=O)[C@@H]1CC=C[C@@H]2CCN(Cc3ccc(Cl)c(Cl)c3)C(=O)[C@@H]21,91*,-1,-9,-11,0,47*,28,-4,75*,-2
OC(c1ccc(Cl)c(F)c1)c1ncc(-c2ccccc2F)[nH]1 (stereo not drawn),.,4,-4,.,19,.,.,.,.,.
O=C(O)C(C=C(Cl)Cl)N1CCOCC1 (stereo not drawn),.,0,-16,.,24,.,.,.,.,.
Cc1ccc2c(c1)COc1c3ccc(C(=O)N[C@@H](CO)C(C)C)cc3nn1-2,46,0,-15,-11,20,-21,.,.,.,.
Cc1ccc2c(c1)Cc1nc3ccccc3nc1-2,87*,1,-14,-13,12,40,33*,12,90*,8
O=C(CCCN1C(=O)/C(=C/c2cccs2)SC1=S)Nc1cccc(O)c1,67*,9,15,2,-5,45*,33*,7,59*,7
COc1cc(Cl)c(C)cc1Nc1ncccn1,82*,-1,-7,-2,5,25,24,-4,74*,8
CC1CCCCC12NC(=O)N(CC(=O)NCCc1c[nH]c3ccccc13)C2=O (stereo not drawn),-1,1,2,-4,22,-14,.,.,.,.
O=S(=O)(NCC1(N2CCOCC2)CCCCC1)c1ccc(Cl)cc1C(F)(F)F,3,0,-6,-23,-3,-49,.,.,.,.
CNc1nc(Nc2ccc(C)c(Cl)c2)c2cnn(C)c2n1,84*,2,-14,-16,16,33,9,-7,84*,12
Nc1cccc(C#Cc2ccc3c(=O)c4ccccc4oc3c2)c1,72*,0,-11,-33,-14,52*,12,99*,49,8
CCN(CC(=O)Nc1ccc(NC(C)=O)cc1)C(=O)c1ccc(N2CCC(C)CC2)c([N+](=O)[O-])c1,4,1,-1,-10,9,-14,.,.,.,.
O=C(Nc1cc(Sc2ccccn2)cc([N+](=O)[O-])c1)c1ccc(Cl)cc1,94*,3,21,20,-4,40,-21,12,34,-2
COc1ccc(C(=O)COc2ccccc2C(=O)Nc2ccccc2)cc1,71*,2,-10,-2,16,42*,37*,-11,60*,9
CN(CC(=O)Nc1ccc(Cl)c(C(F)(F)F)c1)C(=O)Cc1ccsc1,50*,8,-6,11,-9,28,-3,-19,29,-23
O=C(Nc1cccc(Cl)c1)c1ccc(F)c(S(=O)(=O)NCc2ccc3c(c2)OCO3)c1,83*,3,5,-6,12,59*,48*,-1,76*,-6
C=C(C)C(COc1c2occc2cc2ccc(=O)oc12)OC(C)(C)C(O)COc1c2occc2cc2ccc(=O)oc12 (stereo not drawn),84*,3,4,-24,-13,61*,39*,-5,88*,-1
S=C(NCc1cccnc1)Nc1cccc2ccccc12,13,1,-2,-7,12,33,-1,-5,.,.
CC(C)(C)C(=O)Nc1sc2c(c1-c1nc3ccccc3[nH]1)CCCC2,56*,-1,-17,-29,-8,80*,14,-8,56*,1
SMILES,OX1R antag-1,M1 ag parental,CHO-K1 Ca antag,CHO parental Ca,CHO-K1 Ca PAM,OX1R antag-2,OX1R Ca confirm,CHO Ca counter,OX1R HTRF conf,CHO-K1 HTRF cnt
CCc1nc2ccc(C(=O)NCCN3CCOCC3)cn2c1N(C)Cc1ccc(OC)cc1,.,1,-6,.,7,.,.,.,.,.
Fc1cccc(C[n+]2csc3ccccc32)c1,12,0,4,21,-13,3,.,.,.,.
Cc1ccc(S(=O)(=O)N(CCCO)CC(O)CON=C2c3ccccc3-c3ccccc32)cc1 (stereo not drawn),73*,2,-6,-6,14,42*,26,-4,76*,4
COc1ccc(/C=N/NC(=O)c2nnn(-c3nonc3N)c2CN(C)c2ccccc2)cc1,50*,6,-3,-5,13,44*,31*,3,83*,2
NC(=S)N/N=C/c1ccccc1OCc1cccc(Cl)c1,81*,0,6,-5,7,54*,35*,2,81*,14
COc1ccc(Cl)cc1C(=O)NNC(=O)c1cccs1,5,1,-16,-21,14,12,.,.,.,.
O=C(O)c1ccc(N=N/C(=N\Nc2ccc(C(=O)O)cc2)c2ccccc2)cc1,24,0,-3,-5,0,-14,.,.,.,.
Cc1cc(C)cc(N(C(=O)c2ccccn2)C(C(=O)NC2CCCCC2)c2cccs2)c1 (stereo not drawn),64*,0,-10,-23,18,48*,6,-17,67*,0
COc1ccc(N=Cc2oc3ccc4ccccc4c3c2O)cc1,58*,24*,9,14,9,25,27,20,67*,12
